The list is not random: actives were taken first. Their share in the collection is about 2.5%.
SENP8 block-1 = inhibitors of human SENP8 protease; Q96LD8; hit rate 1.2% among 330,000; purified SENP8, Z-RLRGG-aminoluciferin cleavage, luminescence; AID 2540; inhibition, % at 10 µM; in the data active = inhibition above about 50%
Target sequence (Q96LD8 whole entry, looked up): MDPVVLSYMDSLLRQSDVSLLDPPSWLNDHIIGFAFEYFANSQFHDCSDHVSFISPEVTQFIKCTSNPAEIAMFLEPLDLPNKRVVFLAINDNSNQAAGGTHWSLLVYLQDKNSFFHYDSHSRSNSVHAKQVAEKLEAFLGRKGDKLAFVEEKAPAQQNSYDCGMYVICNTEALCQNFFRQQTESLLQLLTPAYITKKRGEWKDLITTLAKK
SENP6 inh = blocks the human protease SENP6. Recombinant SENP6 catalytic domain, aminoluciferin luminescence. inhibition, % at 10 µM. hit rate 1.8% among 330,000. AID 2599;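 active = inhibition above about 50% at the single tested dose, limit read from the data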
SENP8 block-2 = SENP8 (human) protease inhibition; recombinant SENP8, Nedd8 substrate fluorescence; AID 602440; Q96LD8; inhibition, % at 20 µM; hit rate 0.64% among 360,000; in the data active = inhibition mostly above about 40%, no sharp cut-off; inactive = mostly below about 27%
SENP1 inh = SENP1 (human) catalytic domain inhibition; Q9P0U3; recombinant SENP1 catalytic domain, CyPet-SUMO1-YPet FRET cleavage; inhibition, % at 10 µM; hit rate 0.21% among 360,000;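 active = inhibition at least 30% at 10 µM, raw YFP signal under a set limit, fluorescence ratio 0.5 to 1.5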
Target sequence (Q9P0U3 419-644 limits assumed): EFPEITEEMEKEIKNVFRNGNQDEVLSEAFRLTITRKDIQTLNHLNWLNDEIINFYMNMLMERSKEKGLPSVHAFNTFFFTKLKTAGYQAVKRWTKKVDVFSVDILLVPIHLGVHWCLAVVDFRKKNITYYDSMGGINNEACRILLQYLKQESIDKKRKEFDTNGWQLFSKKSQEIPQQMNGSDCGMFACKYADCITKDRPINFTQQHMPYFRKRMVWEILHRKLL
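material = recombinant human SENP1 catalytic domain, His6-tagged | quantity = 20 pM enzyme | reagent = 25 nM SUMO1 FRET substrate | compound dosing = 10 µM single point, 0.5% DMSO | timing = 50 min enzyme reaction, room temperature, light-protected | detection = FRET, CFP and YFP emission | control set = no-enzyme low, enzyme-DMSO high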
SENP7 inh = SENP7 protease inhibition | Q9BQF6 | inhibition, % at 5 µM | hit rate 1.5% among 330,000 | recombinant SENP7, Z-RLRGG-aminoluciferin luminescence, 40 min;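 active = inhibition above about 50% at the single test dose, limit read from the data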
Of the large screens only hits and unclear results are named; the others gave an inactive call.

N#CC(C#N)=NNc1ccc(S(N)(=O)=O)cc1	SENP8 block-2 43.5
CN1CCN(c2ccc(S(C)(=O)=O)cc2[N+](=O)[O-])CC1	none
C/C(CC(c1ccccc1)c1c(O)c2ccccc2oc1=O)=N\Nc1ccc([N+](=O)[O-])cc1[N+](=O)[O-] (centres undefined)	SENP6 inh 94.6
CC(=O)NC1=C(N2CC2C)C(=O)C(NC(C)=O)=C(N2CC2C)C1=O (centres undefined)	SENP8 block-2 64.9 (no result: SENP8 block-1, SENP6 inh, SENP7 inh)
O=c1c2ccccc2nc(/C=C/c2ccccc2O)n1-c1ccccc1O	SENP1 inh 49.2
O=C1C(Br)C2CCC1C2C(=O)O (centres undefined)	none (no result: SENP8 block-1, SENP6 inh, SENP7 inh)
C[C@H](CO)N1C[C@H](C)[C@@H](CN(C)C(=O)Oc2ccc3ccccc3c2)OCc2cnnn2CCCC1=O	none (no result: SENP8 block-1, SENP6 inh, SENP7 inh)
CCC(CO)NC(=O)C1C=C2c3cccc4[nH]cc(c34)CC2N(C)C1 (centres undefined)	none
N#Cc1ccc(NC(=O)CN2C(=O)NC3(CCCCCCC3)C2=O)cc1Cl	none
COC(=O)C1C=C2c3cccc4[nH]cc(c34)CC2N(C)C1 (centres undefined)	SENP6 inh 54.1 (no result: SENP8 block-2, SENP1 inh)
Nc1ccccc1C(=O)OCC(=O)c1ccc2c(c1)OCCO2	SENP8 block-1 94.8, SENP6 inh 95.4, SENP7 inh 98.5
CN1/C(=C\C=C\C2=[N+](C)c3ccc4ccccc4c3C2(C)C)C(C)(C)c2ccccc21	SENP6 inh 58.9 (no result: SENP8 block-2, SENP1 inh)
COC(=O)C1(F)C(=O)NC(=O)NC1O (centres undefined)	none (no result: SENP8 block-1, SENP6 inh, SENP7 inh)
Cc1nc2c(=O)n(C)c(=O)nc-2n(C)n1	SENP8 block-1 96.4, SENP6 inh 86.9, SENP8 block-2 131.7, SENP1 inh 48.8, SENP7 inh 96.0
CC1CCN(S(=O)(=O)c2ccc(NN=C(C#N)C#N)cc2)CC1	none (no result: SENP8 block-2, SENP1 inh)
CCN1C[C@]2(COC(=O)c3ccccc3N)CC[C@H](OC)C34[C@@H]5C[C@H]6[C@H](OC)[C@@H]5[C@](O)(C[C@@H]6OC)[C@@](O)([C@H]13)[C@@H](OC)[C@@H]42	none
Cc1cc(C=C2C(=O)N(C)C(=S)N(C)C2=O)c(C)n1C1CCCCC1	SENP8 block-2 41.2
Cc1cc(C=C2C(=O)NC(=S)NC2=O)c(C)n1C1CCCC1	none
CCN1/C(=C/C=C/C2=[N+](CC)c3ccccc3C2(C)C)C(C)(C)c2ccccc21	SENP8 block-2 41.2, SENP1 inh 76.5 (no result: SENP8 block-1, SENP6 inh, SENP7 inh)
COc1ccc(NC2Oc3cc4c(cc3C(c3cc(OC)c(OC)c(OC)c3)C2C)OCO4)cc1 (centres undefined)	SENP8 block-2 52.4 (no result: SENP8 block-1, SENP6 inh, SENP7 inh)
COC(=O)C1=C(c2ccc(OC(F)(F)F)cc2)C[C@@H]2CC[C@H]1N2C(=O)NC(C)C	none
COc1cc(O)c(C(=O)O)c(-c2cc(O)c(O)cc2C)c1	SENP8 block-2 65.8
CC(C)C[C@H]1C(=O)N2CCC[C@H]2[C@]2(O)O[C@](NC(=O)[C@@H]3C=C4c5cccc6[nH]cc(c56)C[C@H]4N(C)C3)(C(C)C)C(=O)N12	SENP6 inh 51.1
COC(=O)C1=C(c2ccc(C(C)=O)cc2)C[C@@H]2CC[C@H]1N2C(=O)NCCCOC(C)C	none
O=[N+]([O-])c1cnc[nH]1	none
O=c1c2ccccc2nc(-c2ccccc2)n1-c1ccccc1	none
COC(=O)C1=C(c2ccc(-c3ccccc3)c(F)c2)C[C@@H]2CC[C@H]1N2C(=O)N1CCCC1	none
CN1CCN(c2ccc([N+](=O)[O-])c3no[n+]([O-])c23)CC1	SENP8 block-2 69.2, SENP1 inh 83.7 (no result: SENP8 block-1, SENP6 inh, SENP7 inh)
COc1ccc2c(c1)c(C(=O)O)c(C)n2CC(C)C	none
O=C1C(=O)c2ccccc2-c2ccccc21	SENP8 block-1 93.2, SENP6 inh 97.0, SENP8 block-2 108.0, SENP7 inh 97.1
CCCC(=O)NC1=C(N2CC2)C(=O)C(NC(=O)CCC)=C(N2CC2)C1=O	SENP8 block-2 66.0 (no result: SENP8 block-1, SENP6 inh, SENP7 inh)
O=C1C(=O)c2cccc3cccc1c23	none
O=c1c2ccccc2[se]n1-c1ccccc1	SENP8 block-1 61.2, SENP6 inh 72.2, SENP7 inh 57.9
CCc1cc(=O)[nH]c(SCCCF)n1	none
CC(=O)Nc1ccccc1C(=O)OCC(=O)c1ccc2ccccc2c1	none
CN(Cc1cccc(-c2ccncc2)c1)C(=O)Oc1ccccc1Cc1ccccc1	none (no result: SENP8 block-1, SENP6 inh, SENP7 inh)
O=[N+]([O-])c1ccc(N(CCO)CCO)c2c1no[n+]2[O-]	SENP8 block-2 51.4 (no result: SENP8 block-1, SENP6 inh, SENP7 inh)
CC1Oc2cc3c(-c4c(O)cc(O)c5c(O)c6c(cc45)OC(C)C(C)C6=O)c(O)cc(O)c3c(O)c2C(=O)C1C (centres undefined)	SENP8 block-2 89.1, SENP1 inh 65.2
